Assay results reported in ChEMBL document CHEMBL1135801, “Synthesis, structure, and activity of diclofenac analogues as transthyretin amyloid fibril formation inhibitors” (J Med Chem, 2002).

Tests used:
[1] = target: Transthyretin (Homo sapiens) (UniProt P02766); assay: Inhibition of L55P TTR fibril formation was measured at OD400.; type: functional
Procedure, shortened: (§1)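 Stagnant fibril formation assay. TTR at 0.4 mg/mL in 10 mM sodium phosphate, 100 mM KCl, 1 mM EDTA, pH 7.6, was preincubated 30 min at 37 °C with compound added from DMSO stock. Acetate buffer then lowered the pH to 4.2 (wild type) or 5 (V30M, L55P), and samples stood unagitated 72 h at 37 °C. After vortexing, turbidity was read at 400 nm and expressed as percent of the no-inhibitor sample. Triplicates.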

[2] = target: Transthyretin (Homo sapiens) (UniProt P02766); assay: Inhibition of V30M TTR fibril formation at OD400; type: functional; procedure, shortened: as §1
[3] = target: Transthyretin (Homo sapiens) (UniProt P02766); assay: Inhibition of wild type TTR fibril formation at OD400; type: functional; procedure, shortened: as §1
[4] = target: Transthyretin (Homo sapiens) (UniProt P02766); assay: Quaternary structure of the soluble protein after incubation of 3.6 uM L55P TTR with 10.8 uM of compound; type: functional
Procedure, shortened: (§2)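 3.6 µM TTR (wild type, V30M or L55P) was held 72 h with 10.8 µM compound under stagnant fibril formation conditions at the variant's pH maximum. Precipitate was removed by spinning at 14 000 rpm, and the supernatant was analysed by analytical ultracentrifugation to give % tetramer, monomer and aggregate and MW.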

[5] = target: Transthyretin (Homo sapiens) (UniProt P02766); assay: Quaternary structure of the soluble protein after incubation of 3.6 uM V30M TTR with 10.8 uM of compound; type: functional; procedure, shortened: as §2
[6] = target: Transthyretin (Homo sapiens) (UniProt P02766); assay: Quaternary structure of the soluble protein after incubation of 3.6 uM wild type TTR with 10.8 uM of compound; type: functional; procedure, shortened: as §2
[7] = First dissociation constant of the binding of compound to V30M TTR; type: functional
Procedure, shortened: (§3)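 Isothermal titration calorimetry at pH 7.6 (100 mM phosphate, 100 mM KCl, 1 mM EDTA). A 435 µM ligand solution in this buffer, concentration set by ε280 = 10 400 M-1 cm-1, was titrated into cells holding 21.1 µM wild type, 20.1 µM V30M or 20.0 µM L55P TTR.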

[8] = Second dissociation constant of the binding of compound to V30M TTR; type: functional; procedure, shortened: as §3
[9] = target: Transthyretin (Homo sapiens) (UniProt P02766); assay: First dissociation constant of the binding of compound to L55P TTR; type: functional; procedure, shortened: as §3
[10] = target: Transthyretin (Homo sapiens) (UniProt P02766); assay: Second dissociation constant of the binding of compound to L55P TTR; type: functional; procedure, shortened: as §3
[11] = target: Transthyretin (Homo sapiens) (UniProt P02766); assay: First dissociation constant of the binding of compound to wild type TTR; type: functional; procedure, shortened: as §3
[12] = target: Transthyretin (Homo sapiens) (UniProt P02766); assay: Second dissociation constant of the binding of compound to wild type TTR; type: functional; procedure, shortened: as §3
[13] = target: Transthyretin (Homo sapiens) (UniProt P02766); assay: (§4) Quaternary structure of the soluble protein after incubation of 3.6 uM of compound; type: functional
[14] = target: Transthyretin (Homo sapiens) (UniProt P02766); assay: as §4; type: functional; remark: listed apart in the source
[15] = target: Transthyretin (Homo sapiens) (UniProt P02766); assay: as §4; type: functional; remark: listed apart in the source
[16] = target: Transthyretin (Homo sapiens) (UniProt P02766); assay: Quaternary structure of the soluble protein after incubation of 10.8 uM of compound

| Formation [1] | Formation [2] | Formation [3] | Structure (SMILES) | also measured |
| --- | --- | --- | --- | --- |
| 90% | 85% | 100% | CCCc1ccccc1Nc1c(Cl)cccc1Cl |  |
| 85% | 70% | 82% | CCc1ccccc1Nc1c(Cl)cccc1Cl |  |
| 90% | 62% | 60% | OCCc1ccccc1Nc1c(Cl)cccc1Cl |  |
| 90% | 80% | 85% | CC(C)c1ccccc1Nc1c(Cl)cccc1Cl |  |
| 75% | 33% | 40% | O=C(O)c1cc(Cl)c(Nc2ccc([N+](=O)[O-])cc2)c(Cl)c1 | Tetramer [4]: > 95%; Aggregate [5]: 10%; Tetramer [5]: 90%; Aggregate [6]: 7%; Tetramer [6]: 93% |
|  | 67% | 65% | NC(=O)Cc1ccccc1Nc1c(Cl)cccc1Cl |  |
| 72% | 33% | 35% | O=C(O)Cc1ccccc1Nc1c(Cl)cccc1Cl | Kd1 [7]: 160 nM; Kd2 [8]: 3.9 µM; Kd1 [9]: 380 nM; Kd2 [10]: 6.18 µM; Kd1 [11]: 60 nM; Kd2 [12]: 1200 nM |
| 90% | 90% | 78% | COC(=O)Cc1ccccc1Nc1c(Cl)cccc1Cl |  |
| 50% | 30% | 34% | O=C(O)c1ccccc1Nc1cc(Cl)cc(Cl)c1 |  |
| 53% | 27% | 30% | O=C(O)Cc1ccccc1Nc1cc(Cl)cc(Cl)c1 | Tetramer [13]: 76%; Tetramer [14]: > 95%; Tetramer [15]: > 95%; Aggregate [16]: 24% |
|  | 27% | 30% | O=C(O)c1ccccc1Nc1c(Cl)cccc1Cl |  |
| 45% | 28% | 32% | O=C(O)Cc1ccccc1Nc1c(Cl)cc(C(=O)O)cc1Cl | Tetramer [13]: 95%; Tetramer [14]: > 95%; Tetramer [15]: 95%; Monomer [16]: 5% |
| 90% | 70% | 75% | ClCCc1ccccc1Nc1c(Cl)cccc1Cl |  |
